Measurements published in ChEMBL document CHEMBL1131115, “Strategies to target kyotorphin analogues to the brain” (1998).
Where a SMILES comes first, the peptide text is derived from it.

Species on record: Rattus norvegicus
Test: Compound was evaluated for brain targeted delivery system by Tail flick latency as an index of spinal cord mediated analgesia in rats
Assay type: functional
Method in brief: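 Male Sprague-Dawley rats, 250-300 g, housed singly at ~25 °C. Compounds in 0.2 mL propylene glycol:DMSO (2:1) given iv via tail vein, 0.0223 mmol/kg (equivalent to 7.5 mg/kg kyotorphin); dose-response range 0.0030-0.0223 mmol/kg. Tail-flick meter, beam set for 7-8 s baseline latency. Baseline 10 min pre-dose, then 15 min to 6 h. Six rats per group; mean ± SE, ANOVA.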

With `CC(C)CCCC(C)C1CCC2C3CC=C4CC(OC(=O)C(CCCC[n+]5cccc(C(N)=O)c5)NC(=O)[C@H](Cc5ccc(O)cc5)NC(=O)OC(C)(C)C)CCC4(C)C3CCC12C` (some centres not stated) as the compound, how does the Latency time read?
Its Latency time is 10 s.

How did the Latency time turn out when `CC(C)CCCC(C)C1CCC2C3CC=C4CC(OC(=O)C(CCCCN5C=CCC(C(N)=O)=C5)NC(=O)C(Cc5ccc(O)cc5)NC(=O)OC(C)(C)C)CCC4(C)C3CCC12C` (configuration not stated) was run?
Its Latency time is 26 s.

Which Latency time does the source give for `NC(N)=NCCC[C@H](NC(=O)[C@@H](N)Cc1ccc(O)cc1)C(=O)O` [KYOTORPHIN] here?
The Latency time was 11 s.

For `CC(C)CCCC(C)C1CCC2C3CC=C4CC(OC(=O)C(CCCCN)NC(=O)[C@H](Cc5ccc(O)cc5)NC(=O)OC(C)(C)C)CCC4(C)C3CCC12C` (some centres not stated), which Latency time is on record?
The Latency time was 10 s.

Which Latency time does the source give for `CC(C)CCCC(C)C1CCC2C3CC=C4CC(OC(=O)C(CCCC[n+]5cccc(C(N)=O)c5)NC(=O)C(N)Cc5ccc(O)cc5)CCC4(C)C3CCC12C` (configuration not stated) here?
Its Latency time is 17 s.

How did the Latency time turn out when `NCCCC[C@H](NC(=O)[C@@H](N)Cc1ccc(O)cc1)C(=O)O` (H-Tyr-Lys-OH) was run?
The Latency time was 11 s.

With `NC(=O)C1=CN(CCCC[C@H](NC(=O)[C@@H](N)Cc2ccc(O)cc2)C(=O)O)C=CC1` as the compound, how does the Latency time read?
Its Latency time is 10 s.
